Experimental data taken from ChEMBL document CHEMBL4041468, “Effects of Koumine on Adjuvant- and Collagen-Induced Arthritis in Rats” (J Nat Prod, 2016).
Activity calls are given as the source filed them.

Tests used:
Assay type in all cases: functional, organism-based
Rattus norvegicus [1] = experiment: Antiarthritic activity in Wistar rat type-2 collagen-induced arthritis model assessed as reduction in hind paw volume at 1 mg/kg, ig via gavage administered 10 consecutive days starting from day 20 post type-2 collagen injection by plethysmometer
Outline: (§1)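 CIA in male 7-week-old Wistar rats: chicken CII (2 mg/mL in 0.1 M acetic acid) emulsified 1:1 in BCG-containing adjuvant, two intradermal 0.3 mL injections 7 d apart; controls received 0.05 M acetic acid. Gavage from day 20 for 10 d. Scoring, plethysmometry (mean of both hind paws) and von Frey threshold at baseline, pre-dosing and alternate days; n = 10.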

Rattus norvegicus [2] = experiment: Antiarthritic activity in Wistar rat type-2 collagen-induced arthritis model assessed as reduction in mechanical allodynia at 1 mg/kg, ig via gavage administered 10 consecutive days starting from day 20 post type-2 collagen injection; outline: as §1
Rattus norvegicus [3] = experiment: Antiarthritic activity in Wistar rat type-2 collagen-induced arthritis model assessed as reduction in arthritis index score at 1 mg/kg, ig via gavage administered 10 consecutive days starting from day 20 post type-2 collagen injection; outline: as §1
Rattus norvegicus [4] = experiment: Antiarthritic activity in Wistar rat type-2 collagen-induced arthritis model assessed as reduction in bone erosion at 1 mg/kg, ig via gavage administered 10 consecutive days starting from day 20 post type-2 collagen injection by X-ray method
Rattus norvegicus [5] = experiment: Antiarthritic activity in Wistar rat type-2 collagen-induced arthritis model assessed as reduction in bone degradation at 1 mg/kg, ig via gavage administered 10 consecutive days starting from day 20 post type-2 collagen injection by X-ray method
Rattus norvegicus [6] = experiment: Antiarthritic activity in Wistar rat type-2 collagen-induced arthritis model assessed as reduction in cartilage space narrowing at 1 mg/kg, ig via gavage administered 10 consecutive days starting from day 20 post type-2 collagen injection by X-ray method
Rattus norvegicus [7] = experiment: Antiarthritic activity in Wistar rat type-2 collagen-induced arthritis model assessed as reduction in serum IL-1beta level at 1 mg/kg, ig via gavage administered 10 consecutive days starting from day 20 post type-2 collagen injection by ELISA method
Outline: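 After 10 d gavage in Wistar CIA rats, trunk blood taken at sacrifice; serum stored at −70 °C. IL-1β and TNF-α measured by commercial ELISA kits per manufacturer. One-way ANOVA with Student–Newman–Keuls test; n = 10/group.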

Rattus norvegicus [8] = experiment: Antiarthritic activity in Wistar rat type-2 collagen-induced arthritis model assessed as reduction in serum anti-type-2 collagen IgG level at 1 mg/kg, ig via gavage administered 10 consecutive days starting from day 20 post type-2 collagen injection by ELISA method
Outline: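 Serum from Wistar CIA rats collected after completing 10 d gavage dosing (from day 20 post first CII injection) and assayed for anti-CII IgG using a rat anti-CII antibody ELISA kit. One-way ANOVA with Student–Newman–Keuls test; n = 10/group.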

Rattus norvegicus [9] = experiment: Antiarthritic activity in Lewis rat Freund's adjuvant-induced arthritis model assessed as reduction in arthritis index score at 2.5 mg/kg, ig administered through gavage pretreated for 1 hr followed by adjuvant challenge subsequent treatment for 9 days measured alternate days up to 24 days post dose
Outline: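 AIA induced in female 8-week-old Lewis rats by one intradermal 0.1 mL CFA injection (10 mg heat-killed M. tuberculosis per mL paraffin oil) into right hind paw; controls received paraffin oil–water emulsion. Daily intragastric dosing from 1 h before induction through 9 d. Arthritis index scored; Kruskal–Wallis with Dunn's test; n = 10/group.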

Rattus norvegicus [10] = experiment: Antiarthritic activity in Lewis rat Freund's adjuvant-induced arthritis model assessed as reduction in hind paw volume at 2.5 mg/kg, ig administered through gavage pretreated for 1 hr followed by adjuvant challenge subsequent treatment for 9 days measured alternate days up to 24 days post dose by plethysmometer
Outline: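 Lewis rat AIA (female, 8 weeks; 0.1 mL CFA intradermally into right hind paw), dosed by gavage 1 h pre-induction then daily for 9 d. Plethysmometer volumes of injected (ipsilateral) and uninjected (contralateral) hind paws recorded separately. Two-way ANOVA with Dunnett's T3 test; n = 10/group.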

Rattus norvegicus [11] = experiment: Antiarthritic activity in Lewis rat Freund's adjuvant-induced arthritis model assessed as reduction in mechanical withdrawal threshold at 2.5 mg/kg, ig administered through gavage pretreated for 1 hr followed by adjuvant challenge subsequent treatment for 9 days measured alternate days up to 24 days post dose
Outline: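 Mechanical withdrawal threshold in Lewis AIA rats (right-paw CFA, gavage dosing 1 h pre-induction and daily 9 d), tested 1 h after dosing: 30 min habituation in individual cubicles, von Frey filament applied upward to mid-paw until withdrawal, 55 g cut-off, repeated twice at 10 min intervals; ipsilateral and contralateral paws recorded separately; n = 10.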

Measured: Activity

CN(Cc1cnc2nc(N)nc(N)c2n1)c1ccc(C(=O)N[C@@H](CCC(=O)O)C(=O)O)cc1
active: Rattus norvegicus [1] | Rattus norvegicus [2] | Rattus norvegicus [3] | Rattus norvegicus [4] | Rattus norvegicus [5] | Rattus norvegicus [6] | Rattus norvegicus [7] | Rattus norvegicus [8]

COc1ccc2c(c1)c(CC(=O)O)c(C)n2C(=O)c1ccc(Cl)cc1
active: Rattus norvegicus [9] | Rattus norvegicus [10] | Rattus norvegicus [11]
